# Measurements pooled from the literature.
# Lines come from different studies, so protocols differ.
# Target: Vascular endothelial growth factor receptor 2 (KDR, Homo sapiens, UniProt P35968)
SMILES,test,conditions,endpoint,result
CCCS(=O)(=O)Nc1ccc(F)c(C(=O)c2c[nH]c3ncc(-c4ccc(Cl)cc4)cc23)c1F,"enzyme activity, inhibitor",1 µM,inhibition,< 20%
Cc1c(NC(=O)c2cc(C(N)=O)nc3cc(F)ccc23)c(C(F)(F)F)nn1Cc1ccc(C(C)(C)C)cc1,"cell-free assay, competition with immobilised ligand",1 µM,remaining binding,100%
COc1ccc(NC(=O)c2c(Nc3ccccc3)sc(C(=O)NN=Cc3ccc(Cl)cc3)c2NC(C)=O)cc1,"enzyme activity, inhibitor",1 µM,remaining activity,83.7%
CCC(=N\O)/C(C)=C/c1ccc(F)cc1,"cell-free assay, competition with immobilised ligand",1 µM,remaining binding,81%
COc1ccc(NC(=O)c2c(Nc3ccccc3)sc(C(=O)NN=Cc3cc(OC)c(OC)c(OC)c3)c2NC(C)=O)cc1,"enzyme activity, inhibitor",1 µM,remaining activity,82.1%
O=C1Nc2ccc(Cl)cc2C1=Cc1cc(Cl)c(O)c(Cl)c1,cell-free assay,0.5 µM,remaining signal,86.1%
CSc1nc(C)c(-c2ccnc(Nc3ccc(N4CCOCC4)cc3)c2)[nH]1,"enzyme activity, inhibitor",10 µM,inhibition,95.1%
COc1ccc(NC(=O)c2c(Nc3ccccc3)sc(C#N)c2NC(=O)CNc2ccc(Cl)cc2)cc1,"enzyme activity, inhibitor",0.1 µM,remaining activity,61.3%
O=C1Nc2ccc(Br)cc2/C1=C/c1cc2c([nH]1)CCCC2,cell-free assay,0.5 µM,remaining signal,70.9%
CC(C)c1ccc(NC(=O)c2cccs2)c(-c2nc3ccccc3[nH]c2=O)c1,"enzyme activity, inhibitor",1 µM,activity vs control,25%
O=C(O)c1cc(-c2ccc(C3CCNCC3)cc2)c2ccc(-c3ccc(C(F)(F)F)cc3)cc2c1,"cell-free assay, competition with immobilised ligand",1 µM,remaining binding,100%
COc1ccc(NC(=O)c2c(Nc3ccccc3)sc(C(=O)NN=Cc3ccc(OC)c(O)c3)c2NC(C)=O)cc1,"enzyme activity, inhibitor",0.1 µM,remaining activity,83.2%
CC/C(=N\NC(=O)NCc1cccc(O)c1)c1ccc(O)c(C)c1O,"enzyme activity, inhibitor",0.1 µM,inhibition,2.7%
c1nc2c(Nc3ccc4c(c3)OCCO4)nc(Nc3ccc4c(c3)OCCO4)nc2[nH]1,"enzyme activity, inhibitor",10 µM,activity vs control,11%
CCOc1cc(-c2nncn2C)ccc1Nc1ncc2cc(C)nc(NCC(C)(C)C)c2n1,"enzyme activity, inhibitor, FRET",1 µM,inhibition,< 15%
CCCCN(CCCC)C(=O)CN1C[C@H](c2cc(OC)c3c(c2)OCO3)[C@@H](C(=O)O)[C@@H]1CC(C)(C)CCC,"cell-free assay, competition with immobilised ligand",1 µM,remaining binding,88.7%
COc1ccc(NC(=O)c2c(Nc3ccccc3)sc(C#N)c2NC(=O)CNc2ccc(Br)cc2)cc1,"enzyme activity, inhibitor",1 µM,remaining activity,51.3%
